# Screens (PubChem)
# NPY-Y2 antag: blocks the human neuropeptide Y Y2 receptor; NPY-Y2 expressing cells, antagonist mode; 140,000 tested, 0.99% active; P49146; inhibition, % at 2.7 µM; in the data active means inhibition above about 17%;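 further: 0% = vehicle with agonist challenge and 100% = reference antagonist with challenge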
# Target sequence (P49146 whole entry, looked up): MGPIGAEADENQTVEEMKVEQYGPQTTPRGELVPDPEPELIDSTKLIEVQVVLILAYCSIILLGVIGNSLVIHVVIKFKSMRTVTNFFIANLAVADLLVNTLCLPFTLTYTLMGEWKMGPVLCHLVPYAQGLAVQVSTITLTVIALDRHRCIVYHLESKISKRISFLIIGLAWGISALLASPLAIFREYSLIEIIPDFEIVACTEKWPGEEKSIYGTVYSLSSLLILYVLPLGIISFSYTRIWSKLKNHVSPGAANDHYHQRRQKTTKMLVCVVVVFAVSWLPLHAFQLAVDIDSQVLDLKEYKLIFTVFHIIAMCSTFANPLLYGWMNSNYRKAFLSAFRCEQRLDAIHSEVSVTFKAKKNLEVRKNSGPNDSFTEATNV
# NPY Y1 blocker: antagonists of human neuropeptide Y receptor Y1 | P25929 | inhibition, % at 3.6 µM | HEK293-CNG Y1 cells, membrane potential fluorescence; NPY at EC95, then isoproterenol | 200,000 tested, 1% active;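 active means inhibition above the campaign mean inhibition of all tested compounds plus 3 SD, cut at about 20% in these data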;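 further: 0% = DMSO wells given NPY plus isoproterenol and 100% = isoproterenol alone without NPY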
#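 Test system: HEK293 cells co-expressing NPY Y1 receptor and cyclic-nucleotide gated channel; Also added: NPY (25 nM), isoproterenol (1 µM), Ro 20-1724 (25 µM); Compound dosing: one concentration, 3.6 µM, in 0.4% DMSO; Timing: dye 3 h, compound 60 min room temperature, stimulation 45 min; Technique: Membrane-potential fluorescent dye readout.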
# RAM inhibit: inhibitors of the yeast RAM network; inhibition, % at 50 µM; 190,000 tested, 1.8% active; AID 868; S. cerevisiae dse1pr::URA3 reporter, 5-FOA growth OD615, 2 d; analog-sensitive cbk1-as2 kinase mutant strain;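 active means inhibition above a set limit, 3 SD over mean compound inhibition, cut at about 8.4% in these data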;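 further: 0% = DMSO-only wells with no growth and 100% = 10 µM 1-NA-PP1 full growth; inhibition rescues growth on 5-FOA so higher OD means more RAM inhibition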
# NPY-Y2 PAM-ag: potentiates or activates human NPY-Y2 receptor; 220,000 tested, 0.45% active; activation, % at 3.6 µM; cells expressing NPY-Y2, potentiator/agonist read-out; in the data active means activation above about 27%;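 further: cells stimulated with NPY near EC25 plus isoproterenol at EC100; 0% = vehicle plus submaximal agonist and 100% = vehicle plus saturating agonist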
# NPY1 pot ag: human NPY-Y1 potentiation or agonism, primary screen. P25929. NPY-Y1 expressing cells, potentiator/agonist activation. activation, % at 3.6 µM. 220,000 tested, 0.37% active. AID 1304; in the data active means activation above about 33%, passing the limit was not always enough;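 further: cells stimulated with NPY at EC10 then isoproterenol at EC100; 0% = low agonist plus stimulus and 100% = saturating agonist plus stimulus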
# INS promoter inh: TRM-6 insulin promoter activity inhibition. TRM-6 cells, insulin promoter-eGFP reporter, imaging; reporter expression induced with tamoxifen. inhibition, % at 2 µM. 130,000 tested, 0.9% active;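 active means inhibition above the mean plus 3 SD, with well images judged a real hit on visual review, cut at about 60% in these data, passing the limit was not always enough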
# NPY1 antag ctr: human NPY-Y1 antagonism in NPY-Y2 counter-screen; cell-based NPY-Y1 antagonism counterscreen; AID 1256; inhibition, % at 3.6 µM; shares compounds with NPY-Y2 antag; 710 tested, 19% active; in the data active means inhibition above about 20%;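 further: cells challenged with NPY then isoproterenol with cAMP sensed through a CNG channel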
# NPY2 antag conf: human NPY-Y2 antagonism, confirmation; shares compounds with NPY-Y2 antag; HEK293 NPY-Y2 CNG channel, membrane potential fluorescence; inhibition, % at 2.8 µM; 710 tested, 32% active; AID 1257;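 active means mean inhibition of triplicate wells above the hit cutoff set in the primary screen, cut at about 17% in these data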;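 further: 0% = DMSO with NPY challenge and 100% = BIIE0246 high control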
# An asterisk follows results filed as active; nt = no result shown. Hits are enriched below; roughly 3.8% of the tested compounds scored in any of these assays.
SMILES,NPY-Y2 antag,NPY Y1 blocker,RAM inhibit,NPY-Y2 PAM-ag,NPY1 pot ag,INS promoter inh,NPY1 antag ctr,NPY2 antag conf
C#CC1(NC(=O)NC(C)C)CCCCC1,nt,4,3,0,-5,13,nt,nt
C=CCSc1ncccc1C(=O)NCc1ccccc1,-1,3,1,-20,8,nt,nt,nt
O=S(=O)(c1ccc(Br)s1)N1CCNCC1,nt,nt,nt,-2,22,nt,nt,nt
CCOC(=O)c1ccccc1NC(=O)Cn1c(-c2nonc2N)nc2ccccc21,35*,18,1,-24,-20,-204,23*,30*
Cc1nc(C(=O)Nc2cccc(Cl)c2)nn1-c1cc(OC(C)C)c(Cl)cc1Cl,17*,18,3,-36,-40,-47,20*,16
O=[N+]([O-])c1ccc(-c2csc3[n+]2CCS3)cc1,23*,20,1,-11,-10,-17,5,4
CCOC(=O)c1c(NC(=O)CSC2=NN3CCCC(=O)N=C3S2)sc2c1CCCCC2,19*,3,2,7,0,-22,25*,43*
COc1ccc2[nH]c3c(=O)n(Cc4ccncc4)cnc3c2c1,nt,nt,nt,-8,11,nt,nt,nt
CC1CC2(CCCCC2)Nc2c1ccc1ccccc21 (stereo not given),2,0,9.4*,11,4,-405,nt,nt
Cc1ccc(C(=O)C(=O)c2ccc(C)c(N)c2)cc1N,nt,nt,nt,9,-14,nt,nt,nt
CCCc1cc(-c2n[nH]c(=S)n2C(C)c2ccccc2)cs1 (stereo not given),20*,18,2,-21,-10,30,15,11
CCOC(=O)c1c(CSC(=N)N)n(-c2ccc(Br)cc2)c2cc(Br)c(OC(C)=O)cc12,26*,-3,5,74*,81*,28,14,16
COc1ccc(/C=N/NC(=O)c2nc(-c3ccccc3)cc(-c3ccccc3)n2)cc1,20*,2,1,-57,-53,nt,22*,27*
Cc1ccccc1-c1nnc(SCCC(=O)N2CCOCC2)o1,nt,2,1,-4,9,36,nt,nt
CC(C)(C)n1nnnc1C(c1cccnc1)N(Cc1ccccc1)Cc1ccco1 (stereo not given),18*,18,0,-4,-1,-7,6,2
Cc1ccc(S(=O)(=O)C(c2ccccc2)c2c(C)noc2C)cc1 (stereo not given),17*,2,4,-12,-7,31,3,57*
COc1ccc(/C=C/C(=O)NC(C)CCc2ccccc2)cc1 (stereo not given),22*,19,4,3,2,11,11,7
COc1ccccc1NC(=O)Cn1nc(Cc2cccnc2)c2ccccc2c1=O,nt,nt,nt,3,23,nt,nt,nt
C/C(=N\NC(=O)c1c(Br)cnn1C)c1ccc(NC(=O)c2ccc(F)cc2)cc1,nt,-7,5,10,2,nt,nt,nt
COc1ccc(-c2nc(C#N)c(NC(C)c3ccccc3)o2)cc1OC (stereo not given),21*,14,5,-17,4,nt,17,34*
COc1cc(/C=C/C(=O)Nc2ccc(N3CCCCC3)c(S(=O)(=O)Nc3ccccc3Cl)c2)cc(OC)c1OC,1,3,6,0,10,-18,nt,nt
O=C(NC1CCCCC1)C(c1ccco1)N(Cc1cccnc1)C(=O)C1COc2ccccc2O1 (stereo not given),19*,15,0,-5,-20,-7,4,6
CCCCNC(=O)CN1C(=O)C(CC)Oc2ccc(Cl)cc21 (stereo not given),22*,17,4,-23,-28,nt,7,7
NC(=O)Nc1ccc(C(=O)OCC(=O)NC2CCCCC2)cc1,nt,2,1,-13,1,-14,nt,nt
CCN(CC)C(C(=O)Nc1ccc(C(C)C)cc1)c1ccc2c(c1)OCO2 (stereo not given),18*,16,-1,-14,-6,-65,7,14
